The record followed here is PubChem BioAssay AID720508 (The Scripps Research Institute Molecular Screening Center, 2013).

Screen size: about 370,000 compounds; about 500 (0.14%) were called active. This is one part of a sample in which actives are shown more often than they occur. A number with no mark means an inactive call.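 The calls were made as follows: active = inhibition above the mean of compounds falling within the control limits plus 3 SD of them (cut at about 14% in these data); inactive = the rest.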

In this assay the target is Fibrinogen beta chain (Homo sapiens) (UniProt P02675). The assay is described as follows: inhibitors of Tn7 peptide binding to fibrin DD(E), primary screen, biochemical, fluorescence polarization, human fibrin, Tn7 probe (AID 720508).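 Also: 0% = plate median of compound wells and 100% = 10 µM Aha-Tn7 peptide.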 As to conditions: FP displacement of FITC-Tn7 peptide from fibrin DD(E); at 8.3 µM; hits give high values; 0% = median of compound wells per plate. The procedure, abridged: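 Also added: labelled Tn7 tracer, 0.1 µM; Assay system: human fibrin DD(E) protein; Amount: 2 µM fibrin DD(E); Schedule: 10 min compound pre-incubation, 3 h probe incubation at room temperature; Repeats: one replicate per compound; Read-out basis: percent inhibition; Measured by: fluorescence polarization of the labelled Tn7 tracer.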
Sequence of Fibrinogen beta chain (Homo sapiens) (P02675 whole entry, looked up): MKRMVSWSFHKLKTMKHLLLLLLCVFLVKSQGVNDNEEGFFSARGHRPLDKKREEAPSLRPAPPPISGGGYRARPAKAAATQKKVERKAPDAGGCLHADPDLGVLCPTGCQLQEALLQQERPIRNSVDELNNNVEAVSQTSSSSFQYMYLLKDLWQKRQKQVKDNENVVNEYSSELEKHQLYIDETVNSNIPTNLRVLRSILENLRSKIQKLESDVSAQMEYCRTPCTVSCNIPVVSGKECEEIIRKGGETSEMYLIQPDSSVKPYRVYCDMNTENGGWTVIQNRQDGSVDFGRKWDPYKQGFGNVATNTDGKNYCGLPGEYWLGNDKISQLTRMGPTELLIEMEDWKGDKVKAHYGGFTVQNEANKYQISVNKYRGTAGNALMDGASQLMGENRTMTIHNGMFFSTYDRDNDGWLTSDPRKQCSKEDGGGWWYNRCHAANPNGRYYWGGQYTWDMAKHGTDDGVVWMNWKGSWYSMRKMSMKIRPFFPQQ
Regarding `CN(C)CCNC(=O)C(C(=O)c1ccccc1)n1ccccc1=O` (stereo not drawn), the inhibition was 8.86%.

Turning to `O=C(CCN1C(=O)c2ccncc2C1=O)Nc1cc(F)ccc1F`, the inhibition was 6.34%.

For the compound `Cc1ccc(-n2c(SCC(=O)Nc3cccc4ccccc34)nnc2-c2ccccn2)cc1`, the inhibition was 1.64%.

As to `COc1ccc(NC(=O)CN(C)C(=O)c2cccc(S(=O)(=O)N3CCN(c4ccccc4)CC3)c2)cc1`, the inhibition was -8.03%.

In the case of `CC(C)CCN1CCN=C1N(C)C`, the inhibition is -8.21%.

With `O=C(NNS(=O)(=O)c1ccc(F)cc1)c1ccc([N+](=O)[O-])cc1Cl`, the inhibition is 1.43%.

Consider `COc1ccccc1/C=C/C(=O)OCC(=O)NC1CCCCCC1`, for which the inhibition is 8.08%.

For `N#Cc1cccc(CSc2ncnc(N)n2)c1`, the inhibition was -4.53%.

Consider `C=CCOc1cccc(C2C(C(=O)c3ccc(C)o3)=C(O)C(=O)N2CCN2CCOCC2)c1` (stereo not drawn), for which the inhibition is 0.33%.

For `CC(C)NC(=O)C1(C)CCCCN1Cc1cccc(C(F)(F)F)c1` (stereo not drawn), the inhibition is 1.37%.

As for `COc1cc(C(=S)NC2CCCCC2)ccc1O`, the inhibition is 2.78%.

For `Cc1ccccc1-c1csc(C(O)c2cccc(Cl)c2)n1` (stereo not drawn), the inhibition was -0.35%.

Consider `COC(=O)CSc1snnc1-c1ccc(Cl)c(Cl)c1`, for which the inhibition was -4.58%.

Consider `Cc1ccc(S(=O)(=O)CC(=O)Nc2sc(C)c(C)c2C(N)=O)cc1`, for which the inhibition was -0.13%.

Turning to `COc1cc(C(=O)NN(CCC#N)C2=NS(=O)(=O)c3ccccc32)cc(OC)c1OC`, the inhibition was -4.12%.

Turning to `COC(=O)[C@]12CCCCC=C1N(Cc1ccco1)C(=O)[C@H](CC(=O)NCC1CCCCC1)C2`, the inhibition is 6.36%.

On to `O=C(N=C1SC2CS(=O)(=O)CC2N1Cc1ccccc1)c1ccccc1` (stereo not drawn), for which the inhibition is 8.78%.

Take `Cc1ccc(S(=O)(=O)N2CCC(C(=O)NCCC3=CCCCC3)CC2)cc1C`: the inhibition was 0.25%.

Take `CCCC1CCC2(CCCN2CCOC(=O)NCc2ccccc2)CC1` (stereo not drawn): the inhibition is 2.73%.

For the compound `O=C(NCc1cccnc1)Nc1ccccc1F`, the inhibition is -2.21%.

With `CC(C)(C)OC(=O)N1CCC(C(=O)Nc2cccc(C(=O)NCCc3ccccc3)c2)CC1`, the inhibition is -2.62%.

Take `CC1CCCCC12NC(=O)N(CC(=O)OCc1c(F)cccc1Cl)C2=O` (stereo not drawn): the inhibition was 5.49%.

Turning to `Cc1nn(C)c(C)c1S(=O)(=O)N1CCc2ccccc21`, the inhibition is -4.06%.

Take `COc1ccc(-c2nc(CCNC(=O)c3ccc(Br)o3)cs2)cc1`: the inhibition is 16.8% (active).

For the compound `CCO/N=C(/C)c1c(O)cc(-c2ccccc2)n(-c2ccccc2)c1=O`, the inhibition is 0.3%.

On to `O=C1NC(=Nc2ccc(Cl)cc2)SC1Cc1cccc(Cl)c1Cl` (stereo not drawn), for which the inhibition was 0.11%.

Take `C=CCn1c(COc2ccc(F)cc2)nnc1SCC(=O)Nc1cccc(S(N)(=O)=O)c1`: the inhibition is 2.08%.

For the compound `O=C(COC(=O)CCOc1ccccc1)Nc1cc(S(=O)(=O)N2CCCCC2)ccc1Cl`, the inhibition is 3.01%.

Consider `O=c1o[nH]c(-c2ccccc2)c1N=Nc1c(F)cccc1Cl`, for which the inhibition is 1.8%.

For `Nc1nc(Br)c2ccccc2c1-c1ccc(F)cc1`, the inhibition was -1.53%.

As for `O=C(Cn1cnc2ccccc2c1=O)Nc1cccc(S(=O)(=O)N2CCCCC2)c1`, the inhibition is -0.43%.

`O=[N+]([O-])/C=C/c1ccc2c(ccn2Cc2ccccc2)c1`: the inhibition was 0.19%.

Consider `Cc1cc(C)cc(N(CCC#N)C(=O)CN2C(=O)NC3(CCCC3)C2=O)c1`, for which the inhibition is -4.5%.

For `O=C(NCc1ccccc1)c1cccc(NC(=O)C2CCCCC2)c1`, the inhibition was 15.5% (active).

In the case of `CC(C)(C)c1cc(CN2CCN(CCC#N)CC2)cc(C(C)(C)C)c1O`, the inhibition is 13.8% (active).

On to `CC(C)CNC(=O)COC(=O)/C=C/c1ccccc1[N+](=O)[O-]`, for which the inhibition is 2.51%.

For `COc1cccc(N2CC(NS(=O)(=O)c3cccs3)CC2=O)c1` (stereo not drawn), the inhibition is 15.4% (active).

Consider `Cc1cc(C)n2c(Nc3c(C)cccc3C)c(CCc3ccccc3)nc2n1`, for which the inhibition is 10.1%.

On to `CSC1=NC2(C)CCCCC2C12C=CC(=O)C=C2` (stereo not drawn), for which the inhibition is 6.72%.

On to `N#CCCN1CCN(S(=O)(=O)c2ccc(S(=O)(=O)N3CCCC3)cc2)CC1`, for which the inhibition was 3.06%.

Regarding `CC1CC1C(=O)OCC(=O)c1c(N)n(C)c(=O)n(C)c1=O` (stereo not drawn), the inhibition is -2.99%.

Take `Cc1ccc(N(C(=O)C(F)(F)F)C(C(=O)NC2CCCCC2)c2ccncc2)cc1C` (stereo not drawn): the inhibition was 5.16%.

As for `COc1cccc2c1C(=O)c1c(O)c3c(c(O)c1C2=O)CC(O)(C(C)=NNC(=O)c1ccc(Cl)c(Cl)c1)CC3OC1CC(N)C(O)C(C)O1` (stereo not drawn), the inhibition was 27% (active).

For `CSCCNC(=O)c1ccc2nc(Cc3ccccc3F)oc2c1`, the inhibition is -0.81%.

Regarding `S=C(NC1CCCCC1)NN1CCOCC1`, the inhibition is 4.52%.

Consider `COc1ccc(S(=O)(=O)c2c[nH]c(=S)[nH]c2=O)cc1Cl`, for which the inhibition was 14.8% (active).

As to `COc1ccc(-n2c(SCC(=O)Nc3ccccc3-c3ccccc3)nnc2-c2cccnc2)cc1`, the inhibition was 6.88%.

Consider `Oc1ccccc1-c1cc(-c2ccc(Cl)cc2)n[nH]1`, for which the inhibition was -0.94%.

Take `CCOc1ccc(Nc2oc(Cc3ccccc3)nc2C#N)cc1`: the inhibition was 14.8% (active).

As to `C=CCOc1ccc(/C=C/C(=O)OCC(=O)NC2CCCCCC2)cc1`, the inhibition was 0.53%.

With `COc1ccccc1C(=O)N1CCN=C1SCc1cccnc1`, the inhibition was 3.49%.

`CN(C(=O)CSc1nc(C2CC2)nc2ccccc12)c1nc(-c2ccccc2)cs1`: the inhibition was -7.43%.

As for `NC(=O)c1cc(S(=O)(=O)N2CCCC2)ccc1OCc1ccc(F)cc1`, the inhibition is 0.91%.

On to `Brc1ccc(-c2nn[nH]n2)cc1`, for which the inhibition was -4.35%.

As to `O=C(CCNS(=O)(=O)c1cccs1)N1CCN(c2ccc(F)cc2)CC1`, the inhibition is 3.48%.

Consider `O=C(c1ccc(OC2CCN(C(=O)c3cccnc3)CC2)cc1)N1CCCCCC1`, for which the inhibition is 3.65%.

As to `CCOC(=O)C1(S(=O)(=O)c2ccc(Cl)cc2)CCN(Cc2ccccc2)CC1`, the inhibition is 7.42%.

For the compound `O=C(COC(=O)c1ccc(N2CCCC2=O)cc1)c1ccc(OC(F)F)cc1`, the inhibition is -9.52%.

Turning to `CCC(=O)N1CCN=C1SCc1ccc(F)cc1`, the inhibition is 1.78%.

For `O=C(OCC(=O)N1CCN(C(=O)c2ccco2)CC1)c1ccccc1Cc1ccccc1`, the inhibition is -2.57%.

Take `O=C(Nc1cccc(C(=O)NC2CC2)c1)c1ccc(F)c(S(=O)(=O)N2CCOCC2)c1`: the inhibition is 6.51%.

For the compound `COc1cc2c(cc1OC)CC1(CCCCC1)N=C2`, the inhibition is 3.18%.

Regarding `CC(=O)c1cc(-c2ccccc2)n(CCC(=O)NC2CCCCCC2)c1C`, the inhibition is -2.95%.

As for `Cc1nn(C(C)(C)C)c(OC(=O)CC(C)C)c1S(=O)(=O)c1ccccc1`, the inhibition is 1.04%.

`COc1ccc(N=C2C=CC(=O)O2)cc1`: the inhibition is -2.28%.

As for `Cc1cc(C(=O)OC(C)C(=O)NC2CCCCC2C)c(C)o1` (stereo not drawn), the inhibition was -2.98%.

For the compound `OCC1(Cc2ccccc2C(F)(F)F)CCN(Cc2ccncc2)CC1`, the inhibition is -3.68%.

As to `CC(C)(C)c1ccccc1NC(=O)CN1C(=O)NC2(CCCC2)C1=O`, the inhibition was -0.76%.

As for `COc1ccc(S(=O)(=O)N(C)CC(=O)N2CCCC2)cc1Cl`, the inhibition is -5.85%.

Regarding `O=C(COC(=O)CNS(=O)(=O)c1ccccc1)NC12CC3CC(CC(C3)C1)C2`, the inhibition is 2.98%.

Take `O=C(COC(=O)c1ccccc1NC(=O)c1ccco1)Nc1ccc2c(c1)OC(F)(F)O2`: the inhibition is -0.79%.

Turning to `CC12CCC(C(=O)N(CCC#N)CCC#N)(CC1=O)C2(C)C` (stereo not drawn), the inhibition was 1.78%.

Consider `Cn1c(=O)cc(OCCCC(=O)N2CCN(c3ccccn3)CC2)c2ccccc21`, for which the inhibition is 2.1%.

On to `N#Cc1nc(Cc2cccc3ccccc23)oc1NCc1ccc2c(c1)OCO2`, for which the inhibition is 4.95%.

On to `COc1ccc(C(C(=O)NC2CCCCC2)N(C(=O)Cc2c[nH]c3ccccc23)c2ccccc2)cc1OC` (stereo not drawn), for which the inhibition is 2.39%.

For the compound `Cc1ccc(NC(=O)CN(C)C(=O)c2ccc(Cl)c(S(=O)(=O)NCc3ccco3)c2)cc1`, the inhibition is -3.83%.

As for `O=C(COC(=O)/C=C/c1ccc(OC(F)F)cc1)NC1CCCCC1`, the inhibition is 13.9% (active).

In the case of `O=S(=O)(c1ccc(-c2ccno2)s1)N1CCCCC1`, the inhibition is -8.93%.

Consider `C=CCn1c(SCC(=O)c2c(N)n(C)c(=O)n(C)c2=O)nc2sc(CC)cc2c1=O`, for which the inhibition was 3.02%.

Consider `COc1ccc(/C=C2\CCCC3C2=NN(C(=O)c2scnc2C)C3c2ccc(OC)cc2)cc1` (stereo not drawn), for which the inhibition is 2.65%.

On to `CCC(c1ccc(NC(=O)OC(C)(C)C)cc1)c1cc(OC)cc(OC)c1` (stereo not drawn), for which the inhibition is -0.44%.

As for `Cc1cc2occ(CC(=O)NNC(=O)c3ccccc3F)c2cc1C`, the inhibition is -1.71%.

Regarding `COc1ccc(NC(=O)NNC(=O)COc2cc(C)c(Cl)c(C)c2)c(OC)c1`, the inhibition is -5.88%.

As for `Cc1cc(Cl)ccc1C(=O)C1CCCN(C(=O)c2ccc3c(c2)OCO3)C1` (stereo not drawn), the inhibition was -13.3%.

Turning to `CCOC(=O)c1ccc(NC(=O)c2c(NCc3ccccc3)[nH]c(=O)[nH]c2=O)cc1`, the inhibition is 1.03%.

As for `O=S1(=O)CC(N2CCN(Cc3ccccc3F)CC2)CN1Cc1cn(Cc2cccc(C(F)(F)F)c2)nn1` (stereo not drawn), the inhibition is 1.27%.

For `O=C(Cn1cnc2ccccc2c1=O)NNC(=O)c1ccccc1F`, the inhibition was -3.62%.

For the compound `c1cc(-c2nn[nH]n2)ccc1CN1CCCCC1`, the inhibition was 14.4% (active).

Take `C=CCN1CCN(c2ccncc2S(=O)(=O)N2CCN(C)CC2)CC1`: the inhibition is 7.05%.

As to `CCC1CCCCN1C(=S)Nc1ccc(SC(F)F)cc1` (stereo not drawn), the inhibition is 5.34%.

Turning to `COC(=O)c1sccc1NC(=O)CSc1ccccc1NS(=O)(=O)c1cc(Cl)ccc1Cl`, the inhibition is 0.88%.

Take `COc1ccc(N=Nc2c(-c3ccc(OC)cc3)[nH]oc2=O)cc1`: the inhibition was 25.7% (active).

For `O=C(NC1CCCCN(Cc2cccc(C(F)(F)F)c2)C1=O)c1ccccc1I` (stereo not drawn), the inhibition was 2.66%.
